NadD inh – inhibitors of S. aureus NadD, primary screen, biochemical, colorimetric, uHTS. Nicotinate-nucleotide adenylyltransferase NadD (Staphylococcus aureus N315). purified NadD enzyme, colorimetric absorbance read-out. 360,000 tested, 0.78% active. AID 602399, 2012. inhibition, % at 20 µM; in the data active = inhibition above about 26%
SUMO1 PPI mod – modulators of SUMO1 protein-protein interactions, primary screen, biochemical, uHTS | Small ubiquitin-related modifier 1 (Homo sapiens), P63165 | SUMO1 binding to a labelled peptide, TR-FRET, 1 h | inhibition, % at 20 µM | 360,000 tested, 0.33% active | AID 602429, 2012; in the data active = inhibition above about 37%
Target sequence (P63165 whole entry, looked up): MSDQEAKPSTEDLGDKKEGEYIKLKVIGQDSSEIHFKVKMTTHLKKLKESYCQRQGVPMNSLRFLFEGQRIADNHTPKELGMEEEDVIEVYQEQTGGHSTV
Scp-1 inhibitor – Scp-1 phosphatase inhibitors, primary screen, biochemical, colorimetric, uHTS. Carboxy-terminal domain RNA polymerase II polypeptide A small phosphatase 1 (Homo …. Recombinant Scp1, phosphopeptide, malachite green phosphate absorbance. inhibition, % at 20 µM. 340,000 tested, 0.88% active. AID 493091, 2011;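 active = inhibition above about 50% at 20 µM, limit read from the data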;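 also: plate controls were DMSO wells with enzyme for no effect and wells lacking enzyme for full effect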
Target sequence (Q9GZU7 76-261 limits assumed): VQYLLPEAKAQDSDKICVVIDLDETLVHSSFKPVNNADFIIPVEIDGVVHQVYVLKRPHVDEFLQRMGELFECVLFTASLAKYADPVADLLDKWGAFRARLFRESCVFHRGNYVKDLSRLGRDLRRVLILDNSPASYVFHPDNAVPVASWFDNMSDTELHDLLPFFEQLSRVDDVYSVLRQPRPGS
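Test system – truncated SCP-1 phosphatase (76-261aa) · Reagent – Phosphorylated 17-residue peptide substrate · Incubation – 45 min room-temperature reaction, 5 min colour, 30 min stabiliser · Detection – colorimetric phosphate reagent with accelerator and stabiliser, absorbance at 630 nm · Measure – % inhibition at 20 µM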
DNMT1 block – human DNMT1 methyltransferase inhibitors, primary screen, biochemical, molecular beacon, fluorescence, HinP1I cleavage, uHTS; DNA (cytosine-5)-methyltransferase 1 (Homo sapiens), P26358; inhibition (reported as % activation of signal), % at 10 µM; 360,000 tested, 0.83% active; AID 588458, 2011; in the data active = inhibition above about 50%
STEP block – STEP phosphatase inhibitors, primary screen, biochemical, fluorescence intensity, uHTS; Tyrosine-protein phosphatase non-receptor type 5 (Homo sapiens), P54829; recombinant STEP, OMFP fluorogenic substrate; inhibition, % at 20 µM; 360,000 tested, 0.25% active; AID 588621, 2011;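 active = inhibition at 20 µM, scaled per plate between control wells, above about 37%, limit read from the data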;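 also: 0% = DMSO with enzyme and substrate and 100% = substrate only without enzyme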
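Also added – OMFP at 25 µM · Test system – STEP tyrosine phosphatase · Technique – FITC-channel fluorescence of OMFP product · Schedule – 20 min at room temperature, dark · Evaluation – control-normalized % inhibition with plate pattern correction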
LMPTP block – LMPTP phosphatase inhibitors, primary screen, biochemical, fluorescence intensity, uHTS; Low molecular weight phosphotyrosine protein phosphatase (Homo sapiens), P24666; recombinant LMPTP-A, OMFP fluorogenic substrate; inhibition, % at 20 µM; 360,000 tested, 0.22% active;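 active = compounds that cut the enzyme signal by at least half of the control window in the single-dose screen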;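 also: plate controls were DMSO wells with enzyme plus substrate for no effect and substrate without enzyme for full effect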
Target sequence (P24666 whole entry, looked up): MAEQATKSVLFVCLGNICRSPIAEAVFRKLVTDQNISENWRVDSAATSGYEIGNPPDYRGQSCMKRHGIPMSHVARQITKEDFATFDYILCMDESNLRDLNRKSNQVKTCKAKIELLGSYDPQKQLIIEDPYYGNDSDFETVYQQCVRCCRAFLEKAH
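Test system: LMPTP-A phosphatase enzyme. Amount: LMPTP-A at 0.625 nM final in the reaction. Reagent: OMFP substrate, 400 µM final. Times: 50 min at room temperature. Signal: endpoint fluorescence intensity from OMFP dephosphorylation. Read-out basis: % inhibition. Benchmarks: no-enzyme and uninhibited controls.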
NadD conf – inhibitors of S. aureus NadD, confirmation, biochemical, colorimetric, single concentration; shares compounds with NadD inh; purified S. aureus NadD, colorimetric enzyme assay; inhibition, % at 20 µM; 2,000 tested, 13% active; in the data active = inhibition mostly above about 42%, no sharp cut-off; inactive = mostly below about 42%
* marks the source's active call; other numbers are inactive results. An excerpt weighted towards active compounds, which were near 2.4% of everything screened.

What do the screens show for `NC(=O)[C@H]1CC2(CC(c3cccc(NC(=O)COc4ccc(Cl)cc4)c3)=NO2)CN1C(=O)CC(c1ccccc1)c1ccccc1` (stereo partly specified)?
NadD inh: 37*; SUMO1 PPI mod: 7; Scp-1 inhibitor: -6; DNMT1 block: -29; STEP block: -4; LMPTP block: 3; NadD conf: 50*

Results for C/C(=N\NC(=O)Cn1ccc(C(F)(F)F)n1)c1ccco1 ?
NadD inh: -3; SUMO1 PPI mod: -2; Scp-1 inhibitor: -5; DNMT1 block: 1; STEP block: 0; LMPTP block: 0

How did O=C(Nc1ccc(Cl)cc1)Nc1ccc(N2CCCC2)c(S(=O)(=O)Nc2ccccc2Cl)c1 do in these assays?
NadD inh: 33*; SUMO1 PPI mod: 3; Scp-1 inhibitor: -3; DNMT1 block: -8; STEP block: -1; LMPTP block: 3; NadD conf: 22

How did Oc1ccc(/C=N/Nc2cc(N3CCOCC3)nc(N3CCOCC3)n2)cc1O do in these assays?
NadD inh: 3; SUMO1 PPI mod: -2; Scp-1 inhibitor: -7; DNMT1 block: -18; STEP block: -3; LMPTP block: 2

How did CCOc1ccc(Br)cc1S(=O)(=O)Nc1ccc(C(=O)OCC(=O)Nc2ccc(C#N)cc2)cc1 do in these assays?
NadD inh: 34*; SUMO1 PPI mod: 6; Scp-1 inhibitor: 3; DNMT1 block: -7; STEP block: -6; LMPTP block: 3; NadD conf: 41

How did O=C(Nc1nc(-c2cccc([N+](=O)[O-])c2)cs1)C(c1ccccc1)c1ccccc1 do in these assays?
NadD inh: 12; SUMO1 PPI mod: -3; Scp-1 inhibitor: -15; DNMT1 block: -6; STEP block: 3; LMPTP block: 4

What do the screens show for `Cc1c(NC(=O)c2cccc(-c3cc4ccccc4oc3=O)c2)cccc1-c1nc2ncccc2o1`?
NadD inh: 48*; SUMO1 PPI mod: 18; Scp-1 inhibitor: 8; DNMT1 block: 40; STEP block: 4; LMPTP block: 4; NadD conf: 4

What do the screens show for `Cc1oc2c(cc(NS(=O)(=O)c3ccc4c5c(cccc35)C(=O)N4)c3ccccc32)c1C(=O)OC(C)C`?
NadD inh: 30*; SUMO1 PPI mod: 8; Scp-1 inhibitor: -25; DNMT1 block: -30; STEP block: 1; LMPTP block: 2; NadD conf: 37*

What do the screens show for `FC(F)Oc1ccc(NC(=S)NNc2ccnc3cc(Cl)ccc23)cc1`?
NadD inh: 32*; SUMO1 PPI mod: -10; Scp-1 inhibitor: 3; DNMT1 block: -13; STEP block: 10; LMPTP block: 9; NadD conf: 18

Results for CCOC(=O)N1CCN(C(=O)CSc2nc3c(cnn3-c3ccccc3)c(=O)[nH]2)CC1 ?
NadD inh: -6; SUMO1 PPI mod: 10; Scp-1 inhibitor: -8; DNMT1 block: 4; STEP block: -2; LMPTP block: -6

Results for Cc1ccc(C2(SCC(N)C(=O)O)c3ccccc3-c3ccccc32)cc1 (stereo unspecified) ?
NadD inh: 39*; SUMO1 PPI mod: 2; Scp-1 inhibitor: -8; DNMT1 block: 38; STEP block: 3; LMPTP block: 2; NadD conf: 54*

Results for O=C(NNC(=S)NC(=O)c1cccs1)c1ccc(NC(=O)c2ccccc2)cc1 ?
NadD inh: 32*; SUMO1 PPI mod: 12; Scp-1 inhibitor: -13; DNMT1 block: 5; STEP block: 0; LMPTP block: -1; NadD conf: 37

What do the screens show for `COc1ccc(CCC(=O)OCC(=O)Nc2ccc3[nH]c(=O)[nH]c3c2)cc1`?
NadD inh: -2; SUMO1 PPI mod: 11; Scp-1 inhibitor: -5; DNMT1 block: -1; STEP block: 5; LMPTP block: 0

How did O=C1N/C(=N\N=C\c2cccnc2)SC1Cc1ccc(SC(F)F)cc1 (stereo unspecified) do in these assays?
NadD inh: 6; SUMO1 PPI mod: 1; Scp-1 inhibitor: -7; DNMT1 block: -10; STEP block: -5; LMPTP block: 0

What do the screens show for `COc1cc(Br)cc(/C=C/c2ccc3cccc(O)c3n2)c1O`?
NadD inh: 34*; SUMO1 PPI mod: 1; Scp-1 inhibitor: -4; DNMT1 block: -11; STEP block: -3; LMPTP block: 2; NadD conf: 26

Results for O=c1c2c(-c3ccco3)csc2nc(SCc2cn3cccnc3n2)n1-c1ccccc1 ?
NadD inh: 36*; SUMO1 PPI mod: 8; Scp-1 inhibitor: 10; DNMT1 block: 30; STEP block: 6; LMPTP block: 16; NadD conf: 8

What do the screens show for `COc1ccc(/C=C2/SC(=O)N(CCC(=O)Nc3ccc(S(=O)(=O)Nc4nccs4)cc3)C2=O)cc1`?
NadD inh: 69*; SUMO1 PPI mod: -5; Scp-1 inhibitor: -4; DNMT1 block: -2; STEP block: 1; LMPTP block: 4; NadD conf: 49*

What do the screens show for `CCOC(=O)c1sc2nc3c(SCCC#N)cc(C(=O)c4cc(F)ccc4O)cn3c(=O)c2c1C`?
NadD inh: 33*; SUMO1 PPI mod: 9; Scp-1 inhibitor: -27; DNMT1 block: -5; STEP block: 4; LMPTP block: 0; NadD conf: -8

What do the screens show for `CCOc1cc(/C=N\NC(=O)CN2CCOCC2)ccc1OCc1ccc(F)cc1`?
NadD inh: -6; SUMO1 PPI mod: -6; Scp-1 inhibitor: -9; DNMT1 block: -2; STEP block: -2; LMPTP block: -1

How did CN(C)CCCN(C(=O)c1ccc(S(=O)(=O)N2CCc3ccccc32)cc1)c1nc2ccc(Cl)cc2s1 do in these assays?
NadD inh: 52*; SUMO1 PPI mod: -70; Scp-1 inhibitor: 4; DNMT1 block: 23; STEP block: 19; LMPTP block: 3; NadD conf: 28
